The values that follow come from the RNAGym collection of RNA variant scans (doi:10.1101/gad.245936.114).

Sequences and labels used below:
B1: tRNA (parent)
chain: CUCUCGGUAGCCAAGUUGGUUUAAGGCGCAAGACUUUAAUUUAUCACUACGAAAUCUUGAGAUCGGGCGUUCGACUCGCCCCCGGGAGAUUUUUUCCUCGAGCAA

Variants at the floor of the assay were thinned out.

In this series the parent is B1. As to the kind of experiment: nonsense suppression (GFP-seq) (ratio to wild type); higher = more function; SUP4oc tRNA, yeast GFP reporter sort-seq. The method in brief: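 Yeast were grown in raffinose/galactose medium with 80 mg/L adenine, each strain bearing a genome-integrated ochre-suppressor tRNA variant from a ~3% random-mutation library, a galactose-driven GFP ochre reporter, and RFP. After sorting into GFP/RFP bins, every bin was sequenced on an Illumina platform at phred ≥30. The GFPSEQ value, a measure of nonsense suppression, is the weighted bin median GFP/RFP relative to the unmutated parent tRNA, using each variant's estimated cell share per bin as the weight. Only variants with ≥100 reads and ≥30 cells were included.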
CUCUCGUUAGCCAAGUUGGUUUAAGGCGCAAGACUUUAAUUUAUCACUACGAAAUCUUGAGAUCAGGCGUUCGACACGCCCCCGGGAGAUUUUUUCCUCGAGCAA [G7U G65A U76A]: the nonsense suppression is ≤ 0.026. CUCUCGUUAGCCAAGUUGGUUUAAGGCGCAAGACUUUAAUUUAUCACUACGAAACCUUGAGAUCGGGUGUUCGACUCGCCCCCGGGAGCUUUUUUCCUCGAGCAA [G7U U55C C68U A89C]: the nonsense suppression is ≤ 0.026. On to CUCUCGCUAGCCAAGUUGGUUUAAGGCGCAAGUCUUUAAUUUAUCACUACGAAAUCUUGAGAUCGGGCGUUCAACUCGCCCCCGGGAGAUUUUUUCCUCGAGCAA [G7C A33U G73A], for which the nonsense suppression was ≤ 0.026. As for CUCUCGCUAGCCAAGUUGGUUUAAGGCGCAAGACUUUAAUUUAUCACUACGAAAUCUUGAGAUCGGGCGUUCUACUCGCCCCCGGGAGAUUUUUUCCUCGAGCAA [G7C G73U], the nonsense suppression was ≤ 0.026.

Regarding CUCUCGCUAGCAAAGUUGGUUUAAGGCGCAAGACUUUAAUUUAUCACUACGAAAUCUUGAGAUCGGGCGUGCGACCCGCCCCCGGGAAAUUUUUUCCUCGAGCAA [G7C C12A U71G U76C G88A], the nonsense suppression was ≤ 0.026. Consider CUCUCGCUAGGCAAGUUGGUUUAAGGCGCAAGACUUUAAUUUAUCACUACGAAAUCUUGAGAUCGGGCGUUCGACUCGACCCCGGGAGAUUUUUUCCUCGAGCAA [G7C C11G C79A], for which the nonsense suppression was ≤ 0.026. As to CUCUCGUUAGCCAAGUUGGUUUAAGGCGCAAGACUUUAAUUUAUCACUACGAAUUCUUGAGACCGGGCGUUCGACUCGCCCCCGGGAUAUUUUUUCCUCGAGCAA [G7U A54U U63C G88U], the nonsense suppression was ≤ 0.026. For the variant CUCUCGCUAGCCAAGUUGGUUCAAGACGCAAGACUUUAAUUUAUCACUACGAAAUCUUGAGAUCGGGCGUUCGACUCGCCCCCGGGAGAUUUUUUCCUCGAGCAA [G7C U22C G26A], the nonsense suppression was ≤ 0.026. For CUCUCGCUAGCCAAGUUGGUUUAAGGCGGGAGACUUUAAUUUAUCACUACGAAAUCUUGAUAUCGGGCGCUCGACUCGCCCCCGCGAGAUUUUUUCCUCGAGCAA [G7C C29G A30G G61U U70C G85C], the nonsense suppression is ≤ 0.026.

Turning to CUCUCGCUAGCCAAGUUGGUUUAAGGCGCAAGACGUUAAUUUAUCACUACGAAAUCUUGAGCUCGGGCGUUCGACUCGCCCCCGGGAGAUUUUUUCCUCGAGCAA [G7C U35G A62C], the nonsense suppression is ≤ 0.026. Regarding CUCUCGUUAGCCAAGUUGGUUUAAGGCGCGAGACUUUAAUUUAUCACUACGAAAUCUUGAGAUCGGGCGUUCGACUCGCCCCCGGGAGAUUUUUUCCUCGAGCAA [G7U A30G], the nonsense suppression was ≤ 0.026. For CUCUCGCUAGCCAAGUUGGUUUAAGGCGCAAGACUUUAAUUUAUCACUACGAAAUCAUGAGAUCGGGCGUUCGACUCGCCCCCGGGAGAUUUUUUCCUCGAGCAA [G7C U57A], the nonsense suppression is ≤ 0.026.

Consider CUCUCGUUAGCCAAGUUGGUUUAAGGCGCAAGACUUUAAUUUAUCACUACGAAAUCUUGAGAUCGGGCGUUCGACUCGCCCACGGGAGAUUUUUUCCUCGAGCAA [G7U C82A], for which the nonsense suppression worked out at 1.02.

As to CUCUCGUUAGCCAAGUUGGUUUAAGGCGCAAAACUUUAAUUUAUCACUACGAAAUCUUGCGAUCGGGCGUUCGGCUCGCCCCCGGGAGAUUUUUUCCUCGAGCAA [G7U G32A A60C A74G], the nonsense suppression was ≤ 0.026. As to CUCUCGUCAGCCAAGUUGGUUUAAGGCGCAAGACUUUAAUUUAUCACUACGAAAUCUUGAGAUCGGGCGUUCGACUCGCCCCCGGGAGAUUUUUUCCUCGAGCAA [G7U U8C], the nonsense suppression was ≤ 0.026. On to CUCUCGGAAGCCAGGUUGGUUUAAGGCGCAAGACUUUAAUUUAUCACUACGAAAUCUUGAGAUCGGGCGUUCGACUCGCCCCCGGGAGAUUUUUUCCUCGAGCAA [U8A A14G], for which the nonsense suppression was found to be 0.18. Consider CUCUCGUUAGCCAAGUUGGUUUAAGGCGCAAGACUUUAAUUUAUCACUACGAACUCUUGAGAUCGGGCGUUCGACUCGCCCCCGGGAGAUUUUUUCCUCGAGCAA [G7U A54C], for which the nonsense suppression turned out to be 0.0394. As for CUCUCGGAGGCCAAGUUGGUUUAAGGCGCAAGACUUUAAUUUAUCACUACGAAAUCUAGAGAUCGGGCGUUGGACUCGACCCCGGGAGAUUUUUUCCUCGAGCAA [U8A A9G U58A C72G C79A], the figure is ≤ 0.026; as for CUCUCGAUAGCCAAGUUGGUUUAAGGCGCAAGACUUUAAUUUAUCACUACGAAAUCUUGAGAUCGGGCGUUCGACCCGCCCCCGGGAUAUUUUUUCCUCGAGCAA [G7A U76C G88U], ≤ 0.026; as for CUCUCGUUAGCCAAGUUGUUUUAAGGCGCAAGACUUUAAUUUAUCACUACGAAAUCUUGAGAUCGGGCGUUCGACUCGCCCCCGGGAGAUUUUUUCCUCGAGCAA [G7U G19U], ≤ 0.026. As for CUCUCGCUUGCCAAGUUGGUUUAAGGCGCAAGACUUUAAUUUAUCACUACGAAAUCUUGAGAUCGGGCGUUCGACUCGCCCCCGGGAGAUUUUUUCCUCGAGCAA [G7C A9U], the nonsense suppression turned out to be 0.0428. For the variant CUCUCGUUAGCCAAGUUGGUUAAAGGCGCAAGACUUUAAUUUAUCACUACGAAAUCUUGAGAUCGGGCGUUCGACUCGCCCCCGGGAGAUUUUUUCCUCGAGCAA [G7U U22A], the nonsense suppression was ≤ 0.026. The result for CUCUCGUUAGCCGAGUAGGUUUAAGGCGCAAGACUUUAAUUUAUCACUACGAAAUCUUGAGAUCGGGCGUUCGACUCGCCCCCGGGAGAUUUUUUCCUCGAGCAA [G7U A13G U17A] reads ≤ 0.026; that for CUCUCGUUUGCCAAGUUGGUUUAAGGCGCAUGACUUUAAUUUAUCACUACGAAAUCUUGAGAUCGGGCGUUCGACUCGCCCCCGGGAGAUUUUUUCCUCGAGCAA [G7U A9U A31U], ≤ 0.026; that for CUCUCGCUAGCCAAGUUGGUUUAAGGCGCAAGACUUUAAUUUAUCACUACGAAAUCUUGAGAUCGGGCGUUCGACCCGCCCCCGGGAGAUUUUUUCCUCGAGCAA [G7C U76C], ≤ 0.026. In the case of CUCUCGAUAGCCAAGUUGGUUUAAGGCGCAAGACUUUAAUUUAUCACUACGAAAACUUGAGAUCGGGCGUUCGACUCGCCCCCGGGAGAUUUUUUCCUCGAGCAA [G7A U55A], the nonsense suppression was ≤ 0.026. With CUCUCGCUAGCCAAGUUGCUUUAAGGCGCAAGACUUUAAUUUAUCACUACGAAAUCUUGAGAUCGUGCCUUCGACUCGCCCCCGGGAGAUUUUUUCCUCGAGCAA [G7C G19C G66U G69C], the nonsense suppression is ≤ 0.026.
